Measured values reported in ChEMBL document CHEMBL4138288, “Crispenes F and G, cis-Clerodane Furanoditerpenoids from Tinospora crispa, Inhibit STAT3 Dimerization” (J Nat Prod, 2018).

Experiments:
[1] = tested on: MDA-MB-231; assay: Cytotoxicity against human MDA-MB-231 cells assessed as reduction in cell viability after 24 hrs by MTT assay; type: functional, cell-based; details: MDA-MB-231, 24 h
How it was run: (§1)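 Cells kept at 37 °C, 5% CO2. MDA-MB-231 were grown in DMEM with 10% FBS, 2 mM L-glutamine, NEAA and pen-strep, seeded at 2500 cells/well. A4 were grown in RPMI 1640 with 10% FBS and pen-strep, seeded at 5000 cells/well. WI-38 were grown in DMEM with 10% FBS, seeded at 5000 cells/well. Plates rested 24 h before compound was added in triplicate. MTT absorbance was read at 570 nm.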

[2] = Inhibition of unphosphorylated STAT3 beta dimerization (unknown origin) expressed in Escherichia coli BL21 Rosetta cells after 5 mins by fluorescence polarization assay; set-up: species or system Homo sapiens
How it was run: (§2)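 Unphosphorylated STAT3βtc was expressed in E. coli with IPTG induction overnight at 21 °C, then purified by ion exchange. In PBS pH 7.4, 350 nM protein was mixed with 10 nM FAM-pYLPQTV (final). Base polarization was read, inhibitor was added, the plate was shaken 5 min and read again. % inhibition = (X−Y)/X×100, each term corrected for free probe.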

[3] = tested on: WI-38; assay: Cytotoxicity against human WI38 cells assessed as reduction in cell viability at 100 uM after 24 hrs by MTT assay; type: cell-based; details: wi-38, 24 h; how it was run: as §1
[4] = organism: Homo sapiens; assay: Inhibition of unphosphorylated STAT3 beta dimerization (unknown origin) expressed in Escherichia coli BL21 Rosetta cells at 100 uM after 5 mins by fluorescence polarization assay relative to STA-21
[5] = organism: Homo sapiens; assay: Inhibition of unphosphorylated STAT3 beta dimerization (unknown origin) expressed in Escherichia coli BL21 Rosetta cells at 100 uM after 5 mins by fluorescence polarization assay relative to pYLKTKF
How it was run: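 Same STAT3βtc/FAM-pYLPQTV polarization displacement setup: 350 nM protein, 10 nM probe, PBS pH 7.4, 5 min after addition. Ligand tested at 100 μM. Its % inhibition (B) was expressed as B/A×100, where A is the % inhibition from 100 μM […], taken as 100%.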

[6] = Cytotoxicity against human A4 cells assessed as reduction in cell viability after 24 hrs by MTT assay; type: functional, cell-based; how it was run: as §1
[7] = Inhibition of FAM-pYLPQTV binding to unphosphorylated STAT3 beta (unknown origin) expressed in Escherichia coli BL21 Rosetta cells after 5 mins by fluorescence polarization assay; set-up: species or system Homo sapiens; how it was run: as §2

Row | IC50 [2] | IC50 [7] | Compound | IC50 [1] | Activity [3] | inhibition [4] | inhibition [5] | IC50 [6]
1 | 17 µM | 17 µM | C[C@@]1(CC(O)c2ccoc2)C(C(=O)O)=CC[C@]2(C)[C@H]1[C@H]1C=C[C@@]2(O)C(=O)O1 (stereo not given in full) | 7.8 µM | Non-Toxic | 130% | 72% | > 10 µM
2 | 42 µM | 42 µM | COC(=O)C1=C[C@H](O)C[C@H]2[C@@]1(C)C=C[C@](O)(C(=O)O)[C@@]2(C)CC(OC(C)=O)c1ccoc1 (stereo not given in full) | 10 µM | Non-Toxic | 119% | 60% | > 10 µM
3 |  |  | C[C@H]1C[C@H]2OC(=O)[C@@]34O[C@@H]3CC[C@@H]([C@]1(C)CCC1=CCOC1=O)[C@@]24C | 5.4 µM |  |  |  | 
